Compound activity as filed in PubChem BioAssay.
Rows were chosen to be rich in hits. Some 6.1% of all compounds tested hit in one or more screens of this group.
RAM network inh = inhibitors of the yeast RAM network | S. cerevisiae dse1pr::URA3 reporter, 5-FOA growth OD615, 2 d; analog-sensitive cbk1-as2 kinase mutant strain | inhibition, % at 50 µM | actives 1.8% (n = 190,000) | AID 868;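 active = inhibition above a set limit, 3 SD over mean compound inhibition, cut at about 8.4% in these data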;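 note: 0% = DMSO-only wells with no growth and 100% = 10 µM 1-NA-PP1 full growth; inhibition rescues growth on 5-FOA so higher OD means more RAM inhibition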
Yeast growth inh = reduces growth of yeast BB579 in restrictive medium; S. cerevisiae BB579 growth, OD615, 48 h; inhibition, % at 10 µM; actives 0.51% (n = 140,000);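 active = inhibition above a set limit, 3 SD over the mean compound inhibition, cut at about 44% in these data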
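Test system: Saccharomyces cerevisiae DeaD strain BB579, replicative lifespan model yeast | Buffer or medium: Restrictive CSMM-D medium | Doses: One dose, 10 µM compound with 0.25% DMSO | Incubation: 48 h exposure, 30 °C | Detection: Culture absorbance at 615 nm | Control set: Amphotericin B at 10 µg/mL as positive control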
WT yeast gro inh = growth inhibition of WT yeast, mitochondrial fusion screen; actives 2.1% (n = 190,000); mitochondrial fusion phenotypic screen, WT strain; inhibition, % at 10 µM; in the data active = inhibition above about 58%; tested in S. cerevisiae
Measles CPE = protection of cells from measles virus | Measles virus-infected cells, CPE protection, absorbance | protection (pct of control), % at 4 µM | actives 1.5% (n = 140,000); in the data active = protection mostly above about 24%, no sharp cut-off; inactive = mostly below about 26%
DAT uptake mod = changed human dopamine transporter uptake under cocaine IC80; Q01959; LLC-PK1 hDAT cells, [14C]-dopamine uptake with cocaine IC80; actives deviate in either direction; B-score at 10 µM; actives 1.3% (n = 110,000);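 active = Z score or B-score, a plate-position-corrected score, falls beyond the plate's 99.7% confidence bounds, in either direction; inactive = both scores lie inside the 99.7% bounds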;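 note: scored against the spread of the other compound wells on the same plate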
Target sequence (Q01959 whole entry, looked up): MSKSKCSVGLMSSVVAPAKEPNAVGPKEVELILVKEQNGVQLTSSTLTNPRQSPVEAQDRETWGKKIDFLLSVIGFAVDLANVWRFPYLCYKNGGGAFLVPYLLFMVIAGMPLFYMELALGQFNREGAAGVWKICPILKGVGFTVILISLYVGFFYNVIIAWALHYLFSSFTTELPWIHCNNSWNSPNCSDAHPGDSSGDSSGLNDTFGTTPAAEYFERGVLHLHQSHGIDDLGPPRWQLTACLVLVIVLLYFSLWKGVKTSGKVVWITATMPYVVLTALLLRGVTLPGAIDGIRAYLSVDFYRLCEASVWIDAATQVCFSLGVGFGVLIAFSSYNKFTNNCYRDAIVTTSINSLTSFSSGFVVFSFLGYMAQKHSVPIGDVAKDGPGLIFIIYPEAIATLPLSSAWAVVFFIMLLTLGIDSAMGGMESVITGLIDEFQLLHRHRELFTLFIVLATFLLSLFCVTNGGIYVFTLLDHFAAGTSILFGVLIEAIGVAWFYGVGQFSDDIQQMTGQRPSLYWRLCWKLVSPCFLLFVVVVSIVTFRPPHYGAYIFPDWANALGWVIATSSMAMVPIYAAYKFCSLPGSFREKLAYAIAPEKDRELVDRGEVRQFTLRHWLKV
Yeast lifespan up = yeast lifespan extension. actives 0.68% (n = 130,000). S. cerevisiae growth with nicotinamide, OD615; deaD strain in restrictive glucose medium. inhibition of the nicotinamide effect, % at 10 µM;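 active = inhibition above a set limit, placed 3 SD over the median of all compounds, cut at about 26% in these data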;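 note: 0% = nicotinamide-treated wells and 100% = cells grown without nicotinamide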
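Assay system: engineered S. cerevisiae DeaD replicative-lifespan strain, galactose-grown log-phase cells; medium: restrictive CSMM-D dextrose medium; also added: nicotinamide, 1.5 mM, co-present with compound; schedule: 48 h compound exposure at 30 °C, humidified; detection: absorbance at 615 nm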
Numbers without * were called inactive; x = not tested or not shown.

SMILES	RAM network inh	Yeast growth inh	WT yeast gro inh	Measles CPE	DAT uptake mod	Yeast lifespan up
N#CC1=C(N)NC(SCc2ccccc2)=C(C#N)C12CCCC2	4	-44	12	16	x	1
Cc1cc(Cl)ccc1OCC(=O)NNC(=O)c1cnccn1	0	x	-3	x	x	x
CCOC(=O)c1[nH]c2ccc(Cl)cc2c1NC(=O)/C=C/c1ccc2c(c1)OCO2	4	-12	-7	29	x	3
O=C(NCc1cccnc1)c1ccc(S(=O)(=O)N2CCCCC2)cc1	0	-80	-7	10	-1	115*
CN(C)c1ccc(NS(=O)(=O)c2cc(Cl)ccc2Cl)cc1	0	-3	-7	4	x	11
O=C(ON=C1CCN(S(=O)(=O)c2ccccc2)CC1)c1ccccc1	0	-40	8	6	0.039	-20
C=C(C)COc1ccc(-c2nc(N)nc(C)c2Oc2ccccc2OC)c(O)c1	4	-36	73*	5	0.18	-12
C=CCOC(=O)N1CCN(c2cccc(C(F)(F)F)c2)CC1	0	-23	11	8	1	-19
Cc1cc(C)nc(SCc2cc(=O)c(OC(=O)c3ccc(Br)o3)co2)n1	-1	-42	8	22	x	49*
Oc1ccc(C=NC2CCCCC2)c(O)c1	1	x	14	x	x	x
OCC1(CCOc2ccccc2)CCN(CC2=Cc3cc(Cl)ccc3OC2)CC1	1	x	90*	x	x	x
CCn1c(-c2cccc(Br)c2)n[nH]c1=S	0	-9	14	7	1	-8
COc1ccc(NC(=O)c2ccc3ccccc3n2)cc1S(=O)(=O)N1CCCCC1	3	-10	25	6	x	0
O=[N+]([O-])c1cc(C2Nc3cccc4cccc(c34)N2)ccc1Cl	11*	-35	22	15	x	-1
COC(=O)c1cc(NC(=O)C2(S(=O)(=O)c3ccc(C)cc3)CC2)cc(C(=O)OC)c1	5	-64	-12	12	x	4
COc1cc(-c2nnc(SCc3c(F)cccc3Cl)o2)cc(OC)c1OC	11*	-35	64*	4	1.4	-8
CCC1C(=O)N=C(SCC(=O)Nc2ccccc2)NC1=O (stereo not given)	1	51*	2	10	0.33	x
CC1CCN(C(=O)c2ccc3c(c2)OCCO3)CC1	-1	-15	2	32	6.7*	-13
CN(C)c1cc(N/N=C\c2ccccc2)nc(N(C)C)n1	-1	x	59*	x	x	x
Cc1cc(C(C)C)n2c(nc3ccccc32)c1C#N	3	x	23	x	x	x
O=C(c1ccc(C#Cc2ccccc2)o1)N1CCN(c2ccccn2)CC1	1	-40	69*	8	0.35	-7
CCc1ccc(C2=CC(c3cc(Br)ccc3F)n3ncnc3N2)cc1 (stereo not given)	4	-52	65*	10	0.65	x
COc1ccc2nc(NC(=O)c3ccc(NS(=O)(=O)c4cccs4)cc3)sc2c1	4	-26	8	4	x	-2
CCC(C)(C(=O)Nc1ccc2c(c1)OCCO2)N(C(C)=O)c1ccc(C(N)=O)cc1 (stereo not given)	1	-32	-5	9	-2.8*	-12
COc1cccc(CNC(=O)CCC2CCCN(C(=O)Cc3ccccc3F)C2)c1 (stereo not given)	3	x	11	x	x	x
SMILES	RAM network inh	Yeast growth inh	WT yeast gro inh	Measles CPE	DAT uptake mod	Yeast lifespan up
COc1ccccc1NC(=S)NCCc1ccccc1	-1	-6	1	4	0.008	-21
Cc1sc(-c2ccncc2)nc1OC(=O)c1ccccc1	0	5	-1	9	-0.24	-6
Cc1cc(=O)c2cccc(Br)c2[nH]1	2	-30	-15	17	-0.41	x
COCC(=O)Nc1cccc(C(F)(F)F)c1	1	2	-9	37*	-0.0028	-5
S=c1[nH]nc(-c2ccccn2)n1/N=C/c1ccc(-c2ccccc2Br)o1	1	x	27	x	x	x
O=C(OCCN=C1NS(=O)(=O)c2ccccc21)c1cccs1	-1	x	-13	x	x	x
COc1ccc(NC(=O)c2cccnc2SC)cc1S(=O)(=O)N1CCCCC1	4	-21	-2	7	x	-4
COc1ccc(C(=O)N/N=C(\c2ccccc2)c2ccccn2)cc1	2	-38	68*	3	x	3
COc1cc2c3nnc(-c4ccc(F)cc4)c-3cn(Cc3ccccc3)c2cc1OC	4	-4	-4	26	0.54	-5
CN(C)Cc1ccccc1COc1ccccc1	1	-35	-12	3	x	6
N#Cc1c(NC(=S)NC(=O)C2CCCC2)sc2c1CCCCC2	0	0	66*	14	x	0
OCCN1CCN(CCCN2c3ccccc3Sc3ccc(Cl)cc32)CC1	2	-27	96*	23	-0.71	-3
CCN(CC)c1ccc(/C=C(\C#N)C(=O)c2ccc(Br)cc2)cc1	9.2*	-32	30	4	x	-1
CCN(CC)C(=O)c1sc2nc(N3CCOCC3)c3c(c2c1N)CCCC3	3	-30	-5	8	3*	-10
COC(=O)c1sccc1NC(=S)N1CCN(c2cc(C)ccc2C)CC1	5	-54	77*	17	x	-3
O=C(NCC1CCCO1)c1c(O)c2ccccc2[nH]c1=O (stereo not given)	2	-18	-3	5	-0.4	57*
Cc1cc(C)n(/N=C/c2c[nH]c3ccccc23)c(=O)c1	1	-33	5	4	-0.059	-6
Cn1c(SCC(=O)NC(c2ccccc2)c2ccccc2)nnc1-c1cccs1	1	14	x	8	2.4	-2
CCC(C)Oc1nc2ccccc2nc1NS(=O)(=O)c1ccccc1 (stereo not given)	3	-39	-4	7	-0.63	26*
N#Cc1cc(-c2ccccc2)oc1NC(=O)c1ccco1	2	-11	10	6	-8.8*	-31
C=CCn1c(COc2ccccc2)nnc1SCC(=O)Nc1ccc2c(c1)OCCO2	4	-16	-3	3	0.038	-2
COc1ccc(Nc2nc(-c3cc4cccc(OC)c4oc3=O)cs2)cc1	3	-36	19	11	x	-4
Cc1nc2cc(NS(=O)(=O)c3c(C)c(C)cc(C)c3C)ccc2s1	6	-35	69*	6	1.8	x
CCN=C1S/C(=C\c2ccc(O)c(OCC)c2)C(=O)N1CC	2	-62	-5	7	x	-1
NC(=O)COC(=O)CCCSc1nc2ccccc2s1	0	x	-8	x	x	x
O=C(N1CCCCC1)N1CCN(C(c2ccccc2)c2ccccc2)CC1	0	-33	41	3	0.58	25
CCOC(=O)C1CCN(c2nc3ccccc3nc2C(C#N)C(=O)NCCc2ccccc2)CC1 (stereo not given)	4	-16	82*	2	x	-8
Cc1ccc(-c2nnc(SCC(=O)N3CC(C)CC(C)C3)o2)cc1C (stereo not given)	3	-51	7	12	0.86	14
CS(=O)(=O)N1CCC(Oc2ccccc2C(=O)NC(C2CC2)C2CC2)CC1	0	x	-21	x	x	x
